The target of this test is Transitional endoplasmic reticulum ATPase (Homo sapiens) (UniProt P55072). In words: blockers of p97 ATP hydrolysis – biochemical, confirmation (AID 1517).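 Also: 0% = DMSO wells and 100% = wells lacking p97 protein.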 The settings on record: recombinant p97 ATPase, Kinase-Glo ATP luminescence; at 8 µM; active compounds read high. An outline of the steps:
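System: recombinant p97 / Medium: Tris/MgCl2/EDTA/DTT buffer, pH 8.0 / Incubation: 30 min compound–enzyme preincubation at 25 °C, then 3 h ATP reaction / Measured by: Kinase-Glo luciferase luminescence measuring remaining ATP / Read-out: % inhibition versus DMSO and no-enzyme controls / Replicates: triplicate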
For orientation: Kinase-Glo measures the ATP left after a reaction by luminescence.

Each structure is given as a SMILES string. Some of the results follow. A number with no mark means an inactive call.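 The calls were made as follows: active = percent inhibition of p97 ATPase above a set limit, the primary screen's mean plus 3 SD (cut at about 15% in these data); inactive = the rest.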

Drawing on PubChem BioAssay AID1517 (The Scripps Research Institute Molecular Screening Center, 2009), this text covers inhibition for one compound.

Chain of Transitional endoplasmic reticulum ATPase (Homo sapiens) (P55072 whole entry, looked up): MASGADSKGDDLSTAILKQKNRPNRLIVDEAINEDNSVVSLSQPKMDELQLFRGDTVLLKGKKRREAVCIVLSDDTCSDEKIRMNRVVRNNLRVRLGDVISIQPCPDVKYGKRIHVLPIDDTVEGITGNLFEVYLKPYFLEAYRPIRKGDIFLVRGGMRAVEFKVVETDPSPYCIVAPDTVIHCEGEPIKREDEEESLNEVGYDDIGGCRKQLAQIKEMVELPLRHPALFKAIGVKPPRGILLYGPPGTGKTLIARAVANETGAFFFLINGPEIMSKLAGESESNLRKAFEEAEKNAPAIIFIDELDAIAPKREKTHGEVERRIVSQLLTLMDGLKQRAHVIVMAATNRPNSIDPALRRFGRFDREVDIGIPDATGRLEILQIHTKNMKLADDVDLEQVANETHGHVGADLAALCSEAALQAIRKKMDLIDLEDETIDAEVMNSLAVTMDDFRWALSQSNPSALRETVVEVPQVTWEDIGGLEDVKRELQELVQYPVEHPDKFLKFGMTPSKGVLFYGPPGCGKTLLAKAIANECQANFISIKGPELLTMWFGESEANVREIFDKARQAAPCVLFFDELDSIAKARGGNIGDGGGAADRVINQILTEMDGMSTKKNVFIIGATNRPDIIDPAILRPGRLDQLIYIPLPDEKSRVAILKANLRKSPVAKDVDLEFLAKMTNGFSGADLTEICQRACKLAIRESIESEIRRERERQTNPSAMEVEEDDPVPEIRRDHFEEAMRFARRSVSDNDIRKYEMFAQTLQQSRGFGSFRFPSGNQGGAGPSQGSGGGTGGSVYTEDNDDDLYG

The term inhibition denotes the percentage by which the read-out fell short of the control. Turning to `O=c1[nH]c(CN2CC=C(c3ccccc3)CC2)nc2scc(-c3cccs3)c12`, the inhibition was 10.8%.
